Experimental data: ChEMBL document CHEMBL4414551, “Design, Synthesis, and Biological Evaluation of Substituted 4,6-Dihydrospiro[[1,2,3]triazolo[4,5-b]pyridine-7,3'-indoline]-2',5(3H)-dione Analogues as Potent NS4B Inhibitors for the Treatment of Dengue Virus Infection” (J Med Chem, 2019)
The source made the active and inactive calls. The calls are words filed in the database; no cut-off is given here.

What was measured:
dengue virus type 2 [1] = test: Resistance index, ratio of EC50 for antiviral activity against NS3 T606A mutant and NS4B V63L mutant containing Dengue virus 2 isolate P12-VI infected in human HuH7 cells using viral isolates selected by serial passaging in presence of (R)-5'-Chloro-3-((S)-1-(4-chlorophenyl)ethyl)-1'-(2-(dimethylamino)ethyl)-4,6-dihydrospiro[[1,2,3]triazolo[4,5-b]-pyridine-7,3'-indoline]-2',5(3H)-dione incubated for 3 days by viral reduction assay to EC50 for antiviral activity against Dengue virus 2 isolate P0 infected in human HuH7 cells incubated for 3 days by viral reduction assay; format: functional
dengue virus type 2 [2] = test: Antiviral activity against Dengue virus 2 NGC infected in human HuH7 replicon cells expressing Renilla luciferase and neomycin-resistance genes assessed as reduction in viral replication incubated for 48 hrs by luciferase reporter replicon-based assay; format: functional, organism-based; conditions: Huh-7, 48 h
Procedure, shortened: (§1)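 Huh7 cells stably carrying a Renilla luciferase/neomycin-resistance replicon (DENV-1 WestPac, DENV-2 NGC, DENV-3 D3MY05-34640 or DENV-4 D4MY01-22713). Cells seeded at 10k per well and incubated overnight at 37 °C, 5% CO2. Then exposed to 2-fold serial compound dilutions for 48 h, in duplicate. Luciferase read with a live-cell substrate. EC50 from four-parameter logistic fit.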

dengue virus type 2 [3] = test: Antiviral activity against NS3 T606A mutant and NS4B V63L mutant containing Dengue virus 2 isolate P12-VI infected in human HuH7 cells using viral isolates selected by serial passaging in presence of (R)-5'-Chloro-3-((S)-1-(4-chlorophenyl)ethyl)-1'-(2-(dimethylamino)ethyl)-4,6-dihydrospiro[[1,2,3]triazolo[4,5-b]-pyridine-7,3'-indoline]-2',5(3H)-dione incubated for 3 days by viral reduction assay; format: functional, organism-based; conditions: Huh-7
dengue virus type 1 = test: Antiviral activity against Dengue virus 1 WestPac infected in human HuH7 replicon cells expressing Renilla luciferase and neomycin-resistance genes assessed as reduction in viral replication incubated for 48 hrs by luciferase reporter replicon-based assay; format: functional, organism-based; conditions: Huh-7, 48 h; procedure, shortened: as §1
dengue virus type 2 [4] = test: Antiviral activity against Dengue virus 2 D2Y98P infected in human HuH7 cells incubated for 48 hrs by viral titer reduction assay; format: functional, organism-based; conditions: Huh-7, 48 h
Procedure, shortened: (§2)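 Huh7 cells seeded the day before, then infected with DENV-2 NGC or D2Y98P at MOI 0.3 in the presence of 2-fold serial compound dilutions, in triplicate. After 48 h at 37 °C, infectious virus in the culture fluid was titrated by plaque assay. EC50 from four-parameter logistic fit.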

dengue virus type 2 [5] = test: Antiviral activity against Dengue virus 2 D2Y98P infected in A129 mouse model of dengue viremia assessed as reduction in viral loads in sera at 100 mg/kg, po BID for 3 days measured day 3 postinfection by viral plaque assay relative to control; format: functional
Procedure, shortened: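 A129 mice (IFN-α/β receptor knockout), 3 weeks old, n = 6 per group; DENV-2 D2Y98P stock grown in BHK-21 cells, 100 µL at 10⁷ PFU/ml given subcutaneously. Oral dosing started immediately, twice daily for 3 days, as a suspension in 2.5% DMSO, 50% PEG-400 and 47.5% DPBS, or vehicle alone. Retro-orbital bleed on day 3 p.i.; plasma viremia measured by plaque assay; unpaired parametric test.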

dengue virus type 2 [6] = test: Antiviral activity against Dengue virus 2 isolate P0 infected in human HuH7 cells incubated for 3 days by viral reduction assay; format: functional, organism-based; conditions: isolate P0, Huh-7, 72 h
[7] = Cytotoxicity in human HuH7 replicon cells infected with Dengue virus 2 NGC assessed as reduction in cell viability incubated for 48 hrs by Cell-titer-Glo reagent based assay; design: species or system Huh-7
Procedure, shortened: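 Huh7 cells or Huh7 replicon cells plated, then held at 37 °C with 5% CO₂ overnight. Exposed to 2-fold serial compound dilutions for 48 h, in duplicate. Viability read with CellTiter-Glo and normalized to 0.45% DMSO wells set at 100%. CC50 from four-parameter logistic fit.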

dengue virus type 2 [8] = test: Antiviral activity against Dengue virus 2 D2Y98P infected in A129 mouse model of dengue viremia assessed as reduction in viral morbidity by measuring body weight at 100 mg/kg, po BID for 3 days measured day 3 postinfection by viral plaque assay relative to control; format: functional, organism-based
[9] = Tmax in Sprague-Dawley rat at 20 mg/kg, po measured up to 24 hrs by LC-MS/MS analysis; format: ADME, organism-based; conditions: in vivo
Procedure, shortened: (§3)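 Male SD rats, n = 3, fasted 12 h, given 20 mg/kg orally. Comparison arm given 10 mg/kg as an iv bolus, n = 3. Both formulated in DMSO:20% HP-β-CD in saline (1:9). Plasma sampled from 15 min (5 min iv) to 24 h. Analysed by LC-MS/MS against an 8-point standard curve with 6 QCs. Parameters derived by non-compartmental analysis.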

dengue virus type 2 [10] = test: Antiviral activity against Dengue virus 2 NGC infected in human HuH7 cells incubated for 48 hrs by viral titer reduction assay; format: functional, organism-based; conditions: Huh-7, 48 h; procedure, shortened: as §2
dengue virus type 3 = test: Antiviral activity against Dengue virus 3 D3MY05-34640 infected in human HuH7 replicon cells expressing Renilla luciferase and neomycin-resistance genes assessed as reduction in viral replication incubated for 48 hrs by luciferase reporter replicon-based assay; format: functional, organism-based; conditions: D3MY05-34640, Huh-7, 48 h; procedure, shortened: as §1
[11] = Oral bioavailability n Sprague-Dawley rat at 20 mg/kg measured up to 24 hrs by LC-MS/MS analysis; format: ADME, organism-based; conditions: in vivo; procedure, shortened: as §3
[12] = Clearance in Sprague-Dawley rat at 20 mg/kg, po measured up to 24 hrs by LC-MS/MS analysis; format: ADME, organism-based; conditions: in vivo
Procedure, shortened: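 Male SD rats, N = 3, fasted 12 h; oral 20 mg/kg (alongside a 10 mg/kg i.v. bolus arm) formulated as DMSO solution : 20% HP-β-CD in saline = 1:9. Plasma sampled at 15 min, 30 min, 1, 2, 4, 8 and 24 h. Levels measured by LC-MS/MS against an 8-point standard curve with 6 QCs; parameters from non-compartmental analysis.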

dengue virus type 4 = test: Antiviral activity against Dengue virus 4 D4MY01-22713 infected in human HuH7 replicon cells expressing Renilla luciferase and neomycin-resistance genes assessed as reduction in viral replication incubated for 48 hrs by luciferase reporter replicon-based assay; format: functional, organism-based; conditions: D4MY01-22713, Huh-7, 48 h; procedure, shortened: as §1

With CC(C)CCN1C(=O)[C@]2(CC(=O)Nc3c2nnn3[C@@H](C)c2ccc(Cl)cc2)c2cc(Cl)ccc21 the “Ratio EC50” value (dengue virus type 2 [1]) was 16, the EC50 (dengue virus type 2 [2]) was 160 nM and the EC50 (dengue virus type 2 [3]) was 1960 nM. For the same compound, the EC50 (dengue virus type 1) was 780 nM, the EC50 (dengue virus type 2 [4]) was 130 nM and the log reduction (dengue virus type 2 [5]) was 2.4. For the same compound, the EC50 (dengue virus type 2 [6]) was 123 nM, the CC50 at 48 h [7] was over 10 µM and the Activity (dengue virus type 2 [8]) was “Active”. For the same compound, the Tmax [9] was 1 h, the EC50 (dengue virus type 2 [10]) was 100 to 108 nM and the EC50 (dengue virus type 3) was 35 nM. For the same compound, the bioavailability [11] was 30%, the CL/F [12] was 59.5 mL/min/kg and the EC50 (dengue virus type 4) was over 5 µM.
